Results: ChEMBL document CHEMBL4257486, “A novel allosteric inhibitor that prevents IKKβ activation” (Medchemcomm, 2018)
The source made the active and inactive calls. The calls are words filed in the database; no cut-off is given here.

Experiments:
[1] = biological target: Epidermal growth factor receptor (Homo sapiens) (UniProt P00533); assay: Inhibition of human EGFR using poly[Glu:Tyr] (4:1) as substrate at 100 uM after 40 mins in presence of [gamma-33P-ATP] by scintillation counting analysis
Procedure, shortened: (§1)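 Radiometric [γ-33P]ATP assay (specific activity approx. 500 cpm/pmol) run by an outsourced service. Compound was added first from a 50x stock in DMSO, giving 2% DMSO final. Positive controls contained DMSO only; blanks used a reference inhibitor to set 0% activity. Reactions were started with MgATP mix, run 40 min at room temperature, and stopped with 3% phosphoric acid. They were spotted on P30 filtermat, washed in 75 mM phosphoric acid and methanol, and scintillation counted.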

[2] = biological target: T1, Inhibitor of nuclear factor kappa-B kinase subunit epsilon (Homo sapiens) (UniProt Q14164); assay: Inhibition of human activated IKKepsilon using casein as substrate at 100 uM after 40 mins in presence of [gamma-33P-ATP] by scintillation counting analysis; procedure, shortened: as §1
T1 sequence (whole entry): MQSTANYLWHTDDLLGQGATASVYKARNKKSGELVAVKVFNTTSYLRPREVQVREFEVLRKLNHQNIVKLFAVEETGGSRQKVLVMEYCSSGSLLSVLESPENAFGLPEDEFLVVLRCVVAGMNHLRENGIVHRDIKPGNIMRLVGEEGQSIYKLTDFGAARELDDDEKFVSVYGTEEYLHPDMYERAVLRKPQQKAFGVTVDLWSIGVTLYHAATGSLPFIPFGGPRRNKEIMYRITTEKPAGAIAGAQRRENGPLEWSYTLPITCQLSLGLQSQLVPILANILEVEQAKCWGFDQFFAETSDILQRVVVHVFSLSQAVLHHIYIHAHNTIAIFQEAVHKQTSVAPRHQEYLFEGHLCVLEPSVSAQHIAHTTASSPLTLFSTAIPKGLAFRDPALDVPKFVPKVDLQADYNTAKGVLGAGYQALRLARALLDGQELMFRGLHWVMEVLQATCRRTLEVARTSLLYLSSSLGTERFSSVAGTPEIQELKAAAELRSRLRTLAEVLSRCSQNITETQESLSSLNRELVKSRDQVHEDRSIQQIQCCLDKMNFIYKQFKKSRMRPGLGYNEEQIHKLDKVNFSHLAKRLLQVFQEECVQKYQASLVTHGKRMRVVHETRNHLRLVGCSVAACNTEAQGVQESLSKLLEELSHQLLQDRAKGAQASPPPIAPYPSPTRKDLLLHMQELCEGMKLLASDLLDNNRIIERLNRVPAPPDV

[3] = biological target: T2, Protein kinase C zeta type (Homo sapiens) (UniProt Q05513); assay: Inhibition of human PKCzeta using ERMRPRKRQGSVRRRV as substrate at 100 uM after 40 mins in presence of [gamma-33P-ATP] by scintillation counting analysis; procedure, shortened: as §1
T2 sequence (whole entry): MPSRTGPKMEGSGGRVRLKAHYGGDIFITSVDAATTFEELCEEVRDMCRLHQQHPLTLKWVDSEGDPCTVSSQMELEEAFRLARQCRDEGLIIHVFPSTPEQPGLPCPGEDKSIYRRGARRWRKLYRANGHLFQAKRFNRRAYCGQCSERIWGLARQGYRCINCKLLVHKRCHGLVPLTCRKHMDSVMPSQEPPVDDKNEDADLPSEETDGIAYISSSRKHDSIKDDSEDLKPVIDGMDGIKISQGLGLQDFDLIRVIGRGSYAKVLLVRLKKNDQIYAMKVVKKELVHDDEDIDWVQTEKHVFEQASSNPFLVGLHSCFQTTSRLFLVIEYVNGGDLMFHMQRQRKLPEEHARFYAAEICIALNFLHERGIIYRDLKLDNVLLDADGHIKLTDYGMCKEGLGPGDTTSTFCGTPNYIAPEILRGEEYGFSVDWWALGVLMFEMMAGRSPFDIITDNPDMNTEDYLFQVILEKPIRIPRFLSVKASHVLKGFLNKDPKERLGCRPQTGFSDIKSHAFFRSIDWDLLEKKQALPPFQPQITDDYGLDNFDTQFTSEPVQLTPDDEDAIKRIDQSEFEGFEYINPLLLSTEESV

[4] = biological target: T3, Inhibitor of nuclear factor kappa-B kinase subunit beta (Homo sapiens) (UniProt O14920); assay: Inhibition of activated human IKKB using poly[Glu:Tyr] (4:1) as substrate at 100 uM after 40 mins in presence of [gamma-33P-ATP] by scintillation counting analysis; details: in the assay text read “LDDRHDSGLDSMKDEEY peptide as substrate” for “poly[Glu:Tyr] (4:1) as substrate”; procedure, shortened: as §1
T3 sequence (whole entry): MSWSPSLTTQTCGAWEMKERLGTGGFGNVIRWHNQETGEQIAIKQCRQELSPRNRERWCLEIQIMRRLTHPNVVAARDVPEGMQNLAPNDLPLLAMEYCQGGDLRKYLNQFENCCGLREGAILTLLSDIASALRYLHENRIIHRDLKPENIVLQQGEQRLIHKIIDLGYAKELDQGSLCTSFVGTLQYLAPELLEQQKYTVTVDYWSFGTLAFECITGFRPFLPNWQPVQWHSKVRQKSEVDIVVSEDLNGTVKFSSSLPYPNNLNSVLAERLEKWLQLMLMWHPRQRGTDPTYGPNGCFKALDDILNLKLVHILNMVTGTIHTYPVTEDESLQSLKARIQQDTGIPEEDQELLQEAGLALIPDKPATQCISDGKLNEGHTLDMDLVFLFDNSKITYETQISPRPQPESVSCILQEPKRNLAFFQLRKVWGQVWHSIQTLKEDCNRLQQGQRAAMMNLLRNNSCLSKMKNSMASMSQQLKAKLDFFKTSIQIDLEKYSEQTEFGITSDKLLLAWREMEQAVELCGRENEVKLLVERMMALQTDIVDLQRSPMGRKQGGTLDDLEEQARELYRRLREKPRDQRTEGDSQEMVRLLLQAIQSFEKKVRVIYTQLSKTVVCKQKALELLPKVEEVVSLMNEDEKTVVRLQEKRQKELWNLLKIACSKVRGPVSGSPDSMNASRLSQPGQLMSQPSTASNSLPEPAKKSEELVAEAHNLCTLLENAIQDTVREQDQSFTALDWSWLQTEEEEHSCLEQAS

HEK293 = assay: Cytotoxicity in HEK293T cells expressing pGL4.32[luc2p/NF-kBRE/Hygro] by MTT assay; type: cell-based; details: human
Procedure, shortened: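 HEK293T cells were co-transfected with pGL4.32 and pGL4.74, re-seeded in 96-well plates, and treated with or without compound for 30 min. They were then stimulated with 10 ng/ml TNFα for 6-8 h, as in the reporter assay. MTT (20 µl of 5 mg/ml in PBS) was added for 4 h at 37 °C. Formazan was dissolved in DMSO and read at 490 nm. Values are mean±SD of at least triplicate measurements.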

[5] = biological target: Receptor tyrosine-protein kinase erbB-2 (Homo sapiens) (UniProt P04626); assay: Inhibition of human ErbB2 using poly(Glu-Tyr) as substrate at 100 uM after 40 mins in presence of [gamma-33P-ATP] by scintillation counting analysis; procedure, shortened: as §1
[6] = biological target: Protein kinase C theta type (Homo sapiens) (UniProt Q04759); assay: Inhibition of human PKCtheta using histone H1 as substrate at 100 uM after 40 mins in presence of [gamma-33P-ATP] by scintillation counting analysis; procedure, shortened: as §1
Chain of Protein kinase C theta type (Homo sapiens) (Q04759 whole entry, looked up): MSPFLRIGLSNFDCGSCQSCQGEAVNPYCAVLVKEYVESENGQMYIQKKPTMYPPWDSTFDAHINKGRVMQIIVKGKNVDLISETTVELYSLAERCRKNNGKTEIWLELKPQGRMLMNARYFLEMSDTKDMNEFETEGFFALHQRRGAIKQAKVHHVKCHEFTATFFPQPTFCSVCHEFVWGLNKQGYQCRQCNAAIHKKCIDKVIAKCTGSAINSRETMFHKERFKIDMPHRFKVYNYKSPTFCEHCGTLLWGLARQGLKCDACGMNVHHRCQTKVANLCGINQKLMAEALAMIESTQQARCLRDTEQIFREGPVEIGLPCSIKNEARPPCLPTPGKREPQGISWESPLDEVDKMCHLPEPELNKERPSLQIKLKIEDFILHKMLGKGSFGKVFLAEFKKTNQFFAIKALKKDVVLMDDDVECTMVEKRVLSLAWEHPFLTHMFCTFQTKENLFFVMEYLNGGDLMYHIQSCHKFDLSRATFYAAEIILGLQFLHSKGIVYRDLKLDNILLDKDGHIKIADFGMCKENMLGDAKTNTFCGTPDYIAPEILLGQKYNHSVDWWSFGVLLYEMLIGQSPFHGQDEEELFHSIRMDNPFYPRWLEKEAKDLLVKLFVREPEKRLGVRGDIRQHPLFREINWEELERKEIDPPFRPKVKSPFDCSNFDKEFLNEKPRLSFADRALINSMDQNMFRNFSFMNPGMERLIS

Chain of Epidermal growth factor receptor (Homo sapiens) (P00533 whole entry): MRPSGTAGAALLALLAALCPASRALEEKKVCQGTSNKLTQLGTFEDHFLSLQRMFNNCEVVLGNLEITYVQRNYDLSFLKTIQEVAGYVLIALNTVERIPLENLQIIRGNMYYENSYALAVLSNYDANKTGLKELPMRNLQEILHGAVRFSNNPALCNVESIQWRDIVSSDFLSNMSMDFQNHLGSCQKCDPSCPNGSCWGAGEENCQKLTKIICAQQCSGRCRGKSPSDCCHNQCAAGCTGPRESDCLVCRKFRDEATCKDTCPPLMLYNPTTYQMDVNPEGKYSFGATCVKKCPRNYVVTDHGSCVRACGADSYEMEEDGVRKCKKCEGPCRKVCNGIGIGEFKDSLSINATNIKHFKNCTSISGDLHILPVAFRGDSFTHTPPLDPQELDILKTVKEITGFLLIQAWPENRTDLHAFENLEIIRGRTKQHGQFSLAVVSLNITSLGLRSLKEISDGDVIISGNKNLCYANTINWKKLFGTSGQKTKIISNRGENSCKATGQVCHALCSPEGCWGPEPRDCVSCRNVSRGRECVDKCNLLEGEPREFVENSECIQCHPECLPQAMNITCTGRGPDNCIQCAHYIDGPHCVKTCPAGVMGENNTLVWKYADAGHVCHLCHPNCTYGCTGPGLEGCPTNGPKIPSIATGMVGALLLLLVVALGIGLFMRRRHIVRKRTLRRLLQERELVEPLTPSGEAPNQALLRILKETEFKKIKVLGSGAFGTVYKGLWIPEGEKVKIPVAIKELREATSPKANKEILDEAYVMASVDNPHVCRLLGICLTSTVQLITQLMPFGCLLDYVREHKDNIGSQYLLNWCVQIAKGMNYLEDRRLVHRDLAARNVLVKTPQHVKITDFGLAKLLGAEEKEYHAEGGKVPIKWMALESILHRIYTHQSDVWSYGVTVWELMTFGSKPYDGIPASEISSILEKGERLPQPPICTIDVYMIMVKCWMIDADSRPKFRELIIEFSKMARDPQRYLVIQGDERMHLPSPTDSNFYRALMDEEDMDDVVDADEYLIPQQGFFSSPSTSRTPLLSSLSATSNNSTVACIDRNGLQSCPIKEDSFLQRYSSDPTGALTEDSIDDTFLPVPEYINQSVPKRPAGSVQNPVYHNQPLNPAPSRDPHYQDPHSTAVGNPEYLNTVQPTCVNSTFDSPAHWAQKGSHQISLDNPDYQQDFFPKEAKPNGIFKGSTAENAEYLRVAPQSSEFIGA
Chain of Receptor tyrosine-protein kinase erbB-2 (Homo sapiens) (P04626 whole entry): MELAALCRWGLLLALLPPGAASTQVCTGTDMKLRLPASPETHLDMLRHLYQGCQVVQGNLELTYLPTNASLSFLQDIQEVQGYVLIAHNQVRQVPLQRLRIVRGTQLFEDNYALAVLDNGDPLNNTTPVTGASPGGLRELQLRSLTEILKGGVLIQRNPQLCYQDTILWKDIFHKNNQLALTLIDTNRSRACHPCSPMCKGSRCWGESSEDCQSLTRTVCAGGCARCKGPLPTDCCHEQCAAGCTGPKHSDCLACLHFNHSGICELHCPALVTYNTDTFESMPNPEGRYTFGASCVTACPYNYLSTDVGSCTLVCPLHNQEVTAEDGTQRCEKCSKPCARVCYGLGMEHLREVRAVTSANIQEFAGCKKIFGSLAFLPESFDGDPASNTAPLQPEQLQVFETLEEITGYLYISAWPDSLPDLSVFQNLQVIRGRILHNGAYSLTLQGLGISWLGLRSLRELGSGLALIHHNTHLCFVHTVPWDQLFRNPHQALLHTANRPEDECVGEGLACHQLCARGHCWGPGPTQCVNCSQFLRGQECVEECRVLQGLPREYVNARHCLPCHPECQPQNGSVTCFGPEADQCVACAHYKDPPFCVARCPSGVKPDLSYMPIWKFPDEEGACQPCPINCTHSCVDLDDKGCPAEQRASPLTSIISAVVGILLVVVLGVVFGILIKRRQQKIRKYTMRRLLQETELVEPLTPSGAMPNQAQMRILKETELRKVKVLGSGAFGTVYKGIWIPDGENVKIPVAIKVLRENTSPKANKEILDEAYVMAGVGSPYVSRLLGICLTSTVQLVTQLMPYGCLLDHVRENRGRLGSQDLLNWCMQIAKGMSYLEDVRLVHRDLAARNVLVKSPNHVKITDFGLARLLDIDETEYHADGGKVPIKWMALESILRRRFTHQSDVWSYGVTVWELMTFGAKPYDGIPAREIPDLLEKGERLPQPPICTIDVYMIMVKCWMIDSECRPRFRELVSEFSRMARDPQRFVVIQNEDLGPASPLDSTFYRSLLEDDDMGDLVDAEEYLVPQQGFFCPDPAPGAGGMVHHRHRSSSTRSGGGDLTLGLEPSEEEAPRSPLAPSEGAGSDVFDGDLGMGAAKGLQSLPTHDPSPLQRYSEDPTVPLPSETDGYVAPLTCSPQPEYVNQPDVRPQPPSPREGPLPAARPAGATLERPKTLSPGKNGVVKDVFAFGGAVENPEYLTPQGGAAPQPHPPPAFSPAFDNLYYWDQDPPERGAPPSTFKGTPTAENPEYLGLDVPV

inhibition [1]: inactive | inhibition [2]: inactive | inhibition [3]: inactive | inhibition [4]: inactive | inhibition [5]: inactive | inhibition [6]: inactive
SMILES: CCOc1c(S(=O)(=O)NC2CC(C)(C)NC(C)(C)C2)ccc(Cl)c1Cl
Activity (HEK293): Non-Toxic
